Holding throughout (type): functional
The test system of assay [1] is Aspergillus fumigatus. As to the kind of experiment: Antifungal activity against Aspergillus fumigatus ATCC 46913 after 72 hr by broth microdilution method. The note with it: ATCC 46913, 72 h. In outline: (§1)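 Molds were grown 7 days on SDA at 25–28 °C, and conidia were harvested in sterile 0.85% NaCl. Conidia were counted by hemocytometer and adjusted to about 5 × 10^6 conidia/mL. Microdilution used Sabouraud broth in 96-well plates with compound at 2048 to 8 μg/mL and about 2.5 × 10^5 conidia/mL per well. Plates were incubated at 25–28 °C for 72 h, with readings confirmed at 7 days. Amphotericin B was the reference.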
Background: Dilution methods test growth across graded concentrations, often in twofold steps.

Assay [2] has as its system Aspergillus fumigatus. As to the kind of experiment: Antifungal activity against Aspergillus fumigatus IPP 210 after 72 hr by broth microdilution method. The note with it: IPP 210, 72 h. In outline:
as §1

In assay [3] the test system is Aspergillus fumigatus. As to the kind of experiment: Antifungal activity against Aspergillus fumigatus ATCC 16913 after 72 hr by broth microdilution method. The conditions noted are these: for MIC: Aspergillus fumigatus, ATCC 16913, 72 h. In outline:
as §1

Assay [4] relates to Aspergillus flavus. As to the kind of experiment: Antifungal activity against Aspergillus flavus LM 210 after 72 hr by broth microdilution method. The conditions noted are these: LM 210, 72 h. An outline of the steps: as §1
In assay [5] the test system is Aspergillus flavus. As to the kind of experiment: Antifungal activity against Aspergillus flavus ATCC 16013 after 72 hr by broth microdilution method. The note with it: ATCC 16013, 72 h. An outline of the steps:
as §1

Assay [6] relates to Aspergillus flavus. As to the kind of experiment: Antifungal activity against Aspergillus flavus LM 247 after 72 hr by broth microdilution method. The note with it: LM 247, 72 h. An outline of the steps: as §1
The test system of assay [7] is Aspergillus fumigatus. As to the kind of experiment: Antifungal activity against Aspergillus fumigatus ATCC 40640 after 72 hr by broth microdilution method. The conditions noted are these: ATCC 40640, 72 h. In outline:
as §1

The test system of assay [8] is Aspergillus flavus. As to the kind of experiment: Antifungal activity against Aspergillus flavus LM 26 after 72 hr by broth microdilution method. The conditions noted are these: LM 26, 72 h. In outline: as §1

In brackets after ≈: the same amount, converted by molar mass.

The term MIC denotes the lowest concentration found to suppress growth. A high value points to a need for much substance. Turning to `C=CCOc1ccc2oc(=O)ccc2c1`, the MIC in assay [1], in assay [2], in assay [3], in assay [4], in assay [5] and in assay [6] was at least 2050 µg/mL throughout. Also, the MIC in assay [7] and in assay [8] was at least 2050 µg/mL throughout. Also, in assay [3], the “log(1/MIC)” value was 1.99.

As to `C=CCOc1cc(=O)oc2ccccc12`, the MIC in assay [1] is 32 µg/mL (≈ 158 µM); in assay [2] it was 64 µg/mL (≈ 317 µM); in assay [3], 32 µg/mL (≈ 158 µM); in assay [4], 32 µg/mL (≈ 158 µM); in assay [5], 32 µg/mL (≈ 158 µM); in assay [6], 1020 µg/mL (≈ 5060 µM). Besides, the MIC in assay [7] stood at 32 µg/mL (≈ 158 µM); in assay [8], 64 µg/mL (≈ 317 µM). The “log(1/MIC)” value in assay [3] is given as 3.8.

Turning to `CC(C)=CCOc1ccc2oc(=O)ccc2c1`, the MIC in assay [1], in assay [2], in assay [3], in assay [4], in assay [5] and in assay [6] was at least 2050 µg/mL throughout. The MIC in assay [7] and in assay [8] was at least 2050 µg/mL each time. Further, the “log(1/MIC)” value in assay [3] is 2.05.

On to `CC(C)=CCC/C(C)=C/COc1ccc2oc(=O)ccc2c1`, for which the MIC in assay [1], in assay [2], in assay [3], in assay [4], in assay [5] and in assay [6] was at least 2050 µg/mL each time. For the same molecule, the MIC in assay [7] and in assay [8] was at least 2050 µg/mL throughout. Moreover, the “log(1/MIC)” value in assay [3] is given as 2.16.

As for `CC(=O)Oc1ccc2oc(=O)ccc2c1`, the MIC in assay [1], in assay [2], in assay [3], in assay [4], in assay [5] and in assay [6] was 256 µg/mL (≈ 1250 µM) in each case. Moreover, the MIC in assay [7] and in assay [8] was 256 µg/mL (≈ 1250 µM) each time. In assay [3], the “log(1/MIC)” value was 2.89.

`CC(=O)Oc1cc(=O)oc2ccccc12`: the MIC in assay [1], in assay [2], in assay [3], in assay [4], in assay [5] and in assay [6] was 16 µg/mL (≈ 78.4 µM) throughout. The minimum inhibitory concentration (MIC) in assay [7] and in assay [8] was 16 µg/mL (≈ 78.4 µM) throughout. In assay [3], the “log(1/MIC)” value is listed as 4.1.

Turning to `CCOC(=O)COc1ccc2ccc(=O)oc2c1`, the minimum inhibitory concentration (MIC) in assay [1], in assay [2], in assay [3], in assay [4], in assay [5] and in assay [6] was 512 µg/mL (≈ 2060 µM) in each case. Also, the MIC in assay [7] and in assay [8] was 512 µg/mL (≈ 2060 µM) each time. The “log(1/MIC)” value in assay [3] was 2.68.

As for `O=c1ccc2cc([N+](=O)[O-])c(O)cc2o1`, the minimal inhibitory concentration (MIC) in assay [1], in assay [2], in assay [3], in assay [4], in assay [5] and in assay [6] was 16 µg/mL (≈ 77.2 µM) each time. Also, the MIC in assay [7] and in assay [8] was 16 µg/mL (≈ 77.2 µM) throughout. The “log(1/MIC)” value in assay [3] is 4.11.

On to `O=c1ccc2c([N+](=O)[O-])c(O)c([N+](=O)[O-])cc2o1`, for which the MIC in assay [1], in assay [2], in assay [3], in assay [4], in assay [5] and in assay [6] was 512 µg/mL (≈ 2030 µM) each time. Besides, the MIC in assay [7] and in assay [8] was 512 µg/mL (≈ 2030 µM) in each case. For the same molecule, the “log(1/MIC)” value in assay [3] worked out at 2.69.

In the case of `O=c1oc2ccccc2c(O)c1[N+](=O)[O-]`, the MIC in assay [1], in assay [2], in assay [3], in assay [4], in assay [5] and in assay [6] was 1020 µg/mL (≈ 4940 µM) throughout. Also, the minimum inhibitory concentration (MIC) in assay [7] and in assay [8] was 1020 µg/mL (≈ 4940 µM) throughout. Besides, in assay [3], the “log(1/MIC)” value is on record as 2.3.

The record behind these values is ChEMBL document CHEMBL3045066, “Synthesis, structure-activity relationships (SAR) and in silico studies of coumarin derivatives with antifungal activity” (2013).
